Experimental data reported in ChEMBL document CHEMBL1143422, “In vitro selection and characterization of human immunodeficiency virus type 2 with decreased susceptibility to lopinavir” (Antimicrob Agents Chemother, 2007).
The source made the active and inactive calls. No cut-off for these calls is given here.

Experiments:
[1] = tested on: Human immunodeficiency virus 2; assay: Antiviral activity against wild type HIV2 ROD infected in human CEM cells assessed as inhibition of virus production after 7 days by Lenti-RT activity assay; assay type: functional, organism-based; conditions: Human immunodeficiency virus 2, ROD, CCRF-CEM, 168 h
[2] = tested on: Human immunodeficiency virus 2; assay: Ratio of EC50 for HIV2 ROD with protease V47A mutation to EC50 for wild type HIV2 ROD; assay type: functional
Summary of the method: (§1)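 Protease mutant clones of HIV-2ROD came from site-directed mutagenesis of pSL-3, with stocks made by 293T transfection. CEM174 cells were infected with 100 pg RT of virus for 2 h at 37°C, washed, and seeded at 2 × 10^5 cells/ml. PI was added as 1:4 serial dilutions, 1% DMSO final, and incubated 7 days. Supernatant RT was read, in triplicate. EC50 came from nonlinear regression, and fold-change is mutant EC50 divided by HIV-2ROD EC50.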

[3] = (§2) Ratio of EC50 for HIV2 CBL-23 infected in human PBMC to EC50 for HIV1 NL4-3 infected in human MT4 cells; assay type: functional
[4] = (§3) Ratio of EC50 for HIV2 CDC310319 infected in human PBMC to EC50 for HIV1 NL4-3 infected in human MT4 cells; assay type: functional
[5] = tested on: Human immunodeficiency virus 2; assay: Antiviral activity against HIV2 ROD with protease G17N/V47A mutation infected in human CEM cells assessed as inhibition of virus production after 7 days by Lenti-RT activity assay; assay type: functional, organism-based; conditions: Human immunodeficiency virus 2, ROD, CCRF-CEM, 168 h; summary of the method: as §1
[6] = (§4) Ratio of EC50 for HIV2 MS to EC50 for HIV1 NL4-3 infected in human MT4 cells; assay type: functional
[7] = tested on: Human immunodeficiency virus 2; assay: Ratio of EC50 for HIV2 ROD with protease G17N/V47A mutation to EC50 for wild type HIV2 ROD; assay type: functional; summary of the method: as §1
[8] = tested on: Human immunodeficiency virus 1; assay: Antiviral activity against HIV1 NL4-3 infected in human MT4 cells assessed as reduction in virus-induced cytopathic effect after 5 days by MTT assay; assay type: functional, organism-based; conditions: Human immunodeficiency virus 1, NL4-3, MT4, 120 h
Summary of the method: (§5)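 MT4 cells were infected 1 h with 50–100 pg RNA virus, washed twice, and exposed in triplicate to half-log PI dilutions (DMSO 1% final) for 5 days at 37°C. Cell viability was read by MTT: 4 h, SDS/HCl lysis overnight, OD at 570/650 nm. Cytopathic-effect reduction was scaled between infected and uninfected controls. EC50 by nonlinear regression, mean of three experiments.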

[9] = tested on: Human immunodeficiency virus 2; assay: Antiviral activity against HIV2 CBL-23 infected in human PBMC assessed as inhibition of virus production after 5 days by Lenti-RT activity assay; assay type: functional, organism-based; conditions: Human immunodeficiency virus 2, CBL-23, 120 h
Summary of the method: (§6)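 PBMCs were stimulated with PHA (5 μg/ml) for 3 days, then kept in 20% FBS medium with IL-2 (50 U/ml). Cells were infected 1 h with 50–100 pg RNA virus, washed twice, and given half-log PI dilutions (DMSO 1% final) in triplicate. After 5 days at 37°C, supernatant RT was read versus infected control. EC50 by nonlinear regression, mean of three experiments.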

[10] = tested on: Human immunodeficiency virus 2; assay: Antiviral activity against HIV2 MS infected in human MT4 cells assessed as reduction in virus-induced cytopathic effect after 5 days by MTT assay; assay type: functional, organism-based; conditions: Human immunodeficiency virus 2, MT4, 120 h; summary of the method: as §5
[11] = tested on: Human immunodeficiency virus 2; assay: Ratio of EC50 for HIV2 ROD with protease G17N mutation to EC50 for wild type HIV2 ROD; assay type: functional; summary of the method: as §1
[12] = tested on: Human immunodeficiency virus 2; assay: Antiviral activity against HIV2 ROD with protease G17N mutation infected in human CEM cells assessed as inhibition of virus production after 7 days by Lenti-RT activity assay; assay type: functional, organism-based; conditions: Human immunodeficiency virus 2, ROD, CCRF-CEM, 168 h; summary of the method: as §1
[13] = tested on: Human immunodeficiency virus 2; assay: Antiviral activity against HIV2 ROD with protease V47A mutation infected in human CEM cells assessed as inhibition of virus production after 7 days by Lenti-RT activity assay; assay type: functional, organism-based; conditions: Human immunodeficiency virus 2, ROD, CCRF-CEM, 168 h; summary of the method: as §1
[14] = tested on: Human immunodeficiency virus 2; assay: Antiviral activity against HIV2 CDC310319 isolate infected in human PBMC assessed as inhibition of virus production after 5 days by Lenti-RT activity assay; assay type: functional, organism-based; conditions: Human immunodeficiency virus 2, 120 h; summary of the method: as §6
[15] = tested on: Human immunodeficiency virus 1; assay: Antiviral activity against HIV1 in presence of 50% human serum; assay type: functional, organism-based
PBMC [16] = assay: as §2; assay type: functional
PBMC [17] = assay: as §3; assay type: functional
MT4 = assay: as §4; assay type: functional
[18] = tested on: Human immunodeficiency virus 2; assay: Antiviral activity against HIV2 MS infected in human MT4 cells […] after 18 passages; assay type: functional, organism-based; conditions: Human immunodeficiency virus 2, MT4
[19] = tested on: Human immunodeficiency virus 2; assay: Ratio of EC50 for HIV2 MS infected in human MT4 cells after 1 passage to EC50 for HIV2 MS infected in human MT4 cells; assay type: functional
[20] = tested on: Human immunodeficiency virus 2; assay: Antiviral activity against HIV2 MS infected in human PBMC cells assessed as inhibition of virus production after 5 days by Lenti-RT activity assay; assay type: functional, organism-based; conditions: Human immunodeficiency virus 2, PBMC, 120 h
Summary of the method: (§7)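 Infection used 50 to 100 pg RNA for 1 h, followed by two washes. MT4 cells or PHA-stimulated, IL-2-maintained PBMCs were then exposed to half-log PI dilutions in triplicate, with 1% DMSO final. Incubation was 5 days at 37°C. Day-5 supernatant RT was read by Lenti-RT assay. EC50 came from nonlinear regression, as the mean of three independent experiments.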

[21] = tested on: Human immunodeficiency virus 2; assay: Antiviral activity against HIV2 MS infected in human MT4 cells assessed as inhibition of virus production after 5 days by Lenti-RT activity assay; assay type: functional, organism-based; conditions: Human immunodeficiency virus 2, MT4, 120 h; summary of the method: as §7
[22] = tested on: Human immunodeficiency virus 1; assay: Antiviral activity against HIV1 NL4-3 infected in human PBMC cells assessed as inhibition of virus production after 5 days by Lenti-RT activity assay; assay type: functional, organism-based; summary of the method: as §6
[23] = tested on: Human immunodeficiency virus 2; assay: Ratio of EC50 for HIV2 MS infected in human MT4 cells after 18 passages to EC50 for HIV2 MS infected in human MT4 cells; assay type: functional
[24] = tested on: Human immunodeficiency virus 2; assay: Antiviral activity against HIV2 MS infected in human MT4 cells […] after 1 passage; assay type: functional, organism-based; conditions: Human immunodeficiency virus 2, MT4
[25] = tested on: Human immunodeficiency virus 1; assay: Antiviral activity against HIV1 NL4-3 infected in human MT4 cells assessed as inhibition of virus production after 5 days by Lenti-RT activity assay; assay type: functional, organism-based
Summary of the method: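 HIV-1 NL4-3 in MT4 cells (RPMI 1640, 10% FBS) was adsorbed 1 h at 50–100 pg RNA and washed twice. PI in DMSO (1% final) was added in half-log dilutions, in triplicate. After 5 days at 37°C, supernatant RT was measured and expressed relative to infected untreated control. EC50 came from nonlinear regression, as the mean of three independent experiments.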

| Structure (SMILES) | EC50 [1] | Ratio EC50 [2] | Ratio EC50 [3] | Ratio EC50 [4] | EC50 [5] | Ratio EC50 [6] | Ratio EC50 [7] | EC50 [8] | EC50 [9] | EC50 [10] | Ratio EC50 [11] | EC50 [12] | EC50 [13] | EC50 [14] | further results |
| --- | --- | --- | --- | --- | --- | --- | --- | --- | --- | --- | --- | --- | --- | --- | --- |
| COC(=O)N[C@H](C(=O)N[C@@H](Cc1ccccc1)[C@@H](O)CN(Cc1ccc(-c2ccccn2)cc1)NC(=O)[C@@H](NC(=O)OC)C(C)(C)C)C(C)(C)C [ATAZANAVIR] | 34 nM | 0.1 | 7.8 | 22 | 3 nM | 4 | 0.1 | 5 nM | 39 nM | 20 nM | 0.6 | 20 nM | 5 nM | 110 nM |  |
| CC(C)CN(C[C@@H](O)[C@H](Cc1ccccc1)NC(=O)O[C@H]1CO[C@H]2OCC[C@H]21)S(=O)(=O)c1ccc(N)cc1 [DARUNAVIR] | 9 nM | 1.1 | 6.9 | 12.9 | 8 nM |  | 0.9 | 12 nM | 83 nM |  | 0.7 | 6 nM | 10 nM | 155 nM |  |
| CC(C)(C)NC(=O)[C@@H]1C[C@@H]2CCCC[C@@H]2CN1C[C@@H](O)[C@H](Cc1ccccc1)NC(=O)[C@H](CC(N)=O)NC(=O)c1ccc2ccccc2n1 [SAQUINAVIR] | 3.6 nM | 0.1 | 0.7 | 5.7 | 0.2 nM | 0.4 | 0.1 | 12 nM | 8 nM | 5 nM | 0.6 | 2.2 nM | 0.2 nM | 68 nM |  |
| CC(C)c1nc(CN(C)C(=O)N[C@H](C(=O)N[C@@H](Cc2ccccc2)C[C@H](O)[C@H](Cc2ccccc2)NC(=O)OCc2cncs2)C(C)C)cs1 [RITONAVIR] | 421 nM | 0.3 | 11.2 | 14.5 | 84 nM | 7.6 | 0.2 | 46 nM | 514 nM | 349 nM | 0.7 | 310 nM | 115 nM | 665 nM | EC50 [15]: 100 nM |
| Cc1c(O)cccc1C(=O)N[C@@H](CSc1ccccc1)[C@H](O)CN1C[C@H]2CCCC[C@H]2C[C@H]1C(=O)NC(C)(C)C [NELFINAVIR] | 281 nM | 0.6 | 4.6 | 21.6 | 100 nM | 2.7 | 0.4 | 18 nM | 83 nM | 48 nM | 0.7 | 199 nM | 177 nM | 389 nM |  |
| CC(C)CN(C[C@@H](O)[C@H](Cc1ccccc1)NC(=O)O[C@H]1CCOC1)S(=O)(=O)c1ccc(N)cc1 [AMPRENAVIR] | 855 nM | 0.7 |  |  | 404 nM |  | 0.5 | 72 nM | 939 nM | 900 nM | 0.7 | 583 nM | 630 nM | 674 nM | Ratio EC50 (PBMC [16]): 13; Ratio EC50 (PBMC [17]): 9.2; Ratio EC50 (MT4): 12.5 |
| CC(C)(C)NC(=O)[C@@H]1CN(Cc2cccnc2)CCN1C[C@@H](O)C[C@@H](Cc1ccccc1)C(=O)N[C@H]1c2ccccc2C[C@H]1O.O [INDINAVIR] | 65 nM | 0.5 | 0.8 | 2.6 | 24 nM | 0.5 | 0.5 | 38 nM | 33 nM | 22 nM | 0.8 | 52 nM | 34 nM | 108 nM |  |
| Cc1cccc(C)c1OCC(=O)N[C@@H](Cc1ccccc1)[C@@H](O)C[C@H](Cc1ccccc1)NC(=O)[C@H](C(C)C)N1CCCNC1=O [LOPINAVIR] | 35 nM | 9.7 | 0.7 | 10 | 260 nM | 0.8 | 7.4 | 18 nM | 12 nM | 15 nM | 0.8 | 28 nM | 340 nM | 180 nM | EC50 [18]: 515 nM; Ratio EC50 [19]: 1; EC50 [20]: 15 nM; EC50 [21]: 6 nM; Activity [22]: Active; Ratio EC50 [23]: 34; EC50 [24]: 15 nM; Activity [25]: Active |
